Source: ChEMBL document CHEMBL1141352, “Microbial transformation of cephalomannine by Luteibacter sp” (J Nat Prod, 2007)
pIC50: −log10 of the molar value.

Tests used:
Type in all cases: functional, cell-based
HCT-8 = experiment: Cytotoxicity against human HCT8 cells by MTT assay
How it was run: (§1)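 Cells kept in RPMI 1640 with 10% FBS, penicillin 100 units/mL and streptomycin 100 μg/mL, at 37 °C in humidified 5% CO2. Seeded at 1200 cells/well; compounds added after 24 h and incubated 96 h. Tested at 10^-5 to 10^-9 M (five concentrations) from DMSO stocks, with 0.1% DMSO final, in triplicate wells. Viability by MTT formazan absorbance at 570 nm.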

Bel-7402 = experiment: Cytotoxicity against human Bel7402 cells by MTT assay; how it was run: as §1
BGC-823 = experiment: Cytotoxicity against human BGC823 cells by MTT assay; how it was run: as §1
A549 = experiment: Cytotoxicity against human A549 cells by MTT assay; how it was run: as §1
A2780 = experiment: Cytotoxicity against human A2780 cells by MTT assay; how it was run: as §1

| Structure (SMILES) | pIC50 (HCT-8) | pIC50 (Bel-7402) | pIC50 (BGC-823) | pIC50 (A549) | pIC50 (A2780) |
| --- | --- | --- | --- | --- | --- |
| CC(=O)O[C@@]12CO[C@@H]1C[C@@H](O)[C@@]1(C)C(=O)C(=O)C3=C(C)[C@@H](O)C[C@@](O)([C@@H](OC(=O)c4ccccc4)[C@H]21)C3(C)C | < 5.00 | < 5.00 | 5.86 | < 5.00 | 5.31 |
| CC(=O)O[C@H]1C(=O)[C@]2(C)[C@@H](O[C@H]3OC[C@@H](O)[C@H](O)[C@H]3O)C[C@H]3OC[C@@]3(OC(C)=O)[C@H]2[C@H](OC(=O)c2ccccc2)[C@]2(O)C[C@H](O)C(C)=C1C2(C)C | < 5.00 | < 5.00 | < 5.00 | < 5.00 | < 5.00 |
| C/C=C(\C)C(=O)N[C@@H](c1ccccc1)[C@@H](O)C(=O)O[C@H]1C[C@@]2(O)[C@@H](OC(=O)c3ccccc3)[C@@H]3[C@]4(OC(C)=O)CO[C@@H]4C[C@H](O)[C@@]3(C)C(=O)[C@H](O)C(=C1C)C2(C)C | 5.48 | 5.57 | 7.00 | < 5.00 | 7.05 |
| C/C=C(/C)C(=O)N[C@@H](c1ccccc1)[C@@H](O)C(=O)O[C@H]1C[C@@]2(O)[C@@H](OC(=O)c3ccccc3)[C@@H]3[C@]4(OC(C)=O)CO[C@@H]4C[C@@H](O)[C@@]3(C)C(=O)[C@H](O)C(=C1C)C2(C)C | 5.65 | 5.45 | 6.10 | 5.49 | 6.46 |
| C/C=C(/C)C(=O)N[C@@H](c1ccccc1)[C@@H](O)C(=O)O[C@H]1C[C@@]2(O)[C@@H](OC(=O)c3ccccc3)[C@@H]3[C@]4(OC(C)=O)CO[C@@H]4C[C@@H](O)[C@@]3(C)C(=O)[C@H](OC(C)=O)C(=C1C)C2(C)C | 6.64 | 6.16 | 7.05 | 7.05 | 7.15 |
| CCC(C)C(=O)N[C@@H](c1ccccc1)[C@@H](O)C(=O)O[C@H]1C[C@@]2(O)[C@@H](OC(=O)c3ccccc3)[C@@H]3[C@]4(OC(C)=O)CO[C@@H]4C[C@@H](O)[C@@]3(C)C(=O)[C@H](OC(C)=O)C(=C1C)C2(C)C (stereo not given in full) | 5.80 | 5.48 | 6.28 | 5.65 | 6.19 |
| C/C=C(\C)C(=O)N[C@@H](c1ccccc1)[C@@H](O)C(=O)O[C@H]1C[C@@]2(O)[C@@H](OC(=O)c3ccccc3)[C@@H]3[C@]4(OC(C)=O)CO[C@@H]4C[C@H](O)[C@@]3(C)C(=O)[C@H](OC(C)=O)C(=C1C)C2(C)C [CEPHALOMANNINE] | 6.51 | 6.04 | 7.00 | 7.00 | 7.00 |
| CC(=O)O[C@H]1C(=O)[C@@]2(C)[C@H]([C@H](OC(=O)c3ccccc3)[C@]3(O)C[C@H](OC(=O)[C@H](O)[C@@H](NC(=O)c4ccccc4)c4ccccc4)C(C)=C1C3(C)C)[C@]1(OC(C)=O)CO[C@@H]1C[C@@H]2O [PACLITAXEL] | 7.43 | 7.00 | 8.15 | 7.72 | 8.20 |
